Source: PubChem (several laboratories)
A selection: hits, their analogues and other compounds. The true share with any hit is near 2.2%.
GPR7 antag: GPR7 receptor antagonists, primary screen, cell-based, fluorescence, single concentration. Neuropeptides B/W receptor type 1 (Homo sapiens), P48145. GPR7-expressing cells, fluorescence antagonist assay. inhibition, % at 4.4 µM. 1.1% of 290,000 active; in the data active means inhibition above about 16%, passing the limit was not always enough;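 further: cells stimulated with the agonist NPW; 0% = agonist with vehicle and 100% = vehicle without agonist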
DNA FID counter: compounds displacing fluorescent DNA intercalator, primary screen, artefact control for HCV NS3 helicase inhibitor project, biochemical, FID fluorescence | inhibition, % at 7.9 µM | 0.17% of 290,000 active | DNA fluorescent intercalator displacement; in the data active means inhibition above about 37%;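 further: 0% = vehicle and 100% = reference compound; higher means more ethidium bromide displaced from hairpin DNA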
HCV NS3 hel inh: inhibitors of HCV NS3 helicase, primary screen, biochemical, Cy5 molecular beacon fluorescence; Hepatitis C virus NS3 helicase; NS3 helicase DNA unwinding; inhibition, % at 10.9 µM; 0.56% of 290,000 active;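 active means inhibition above the mean of all tested compounds plus 3 SD, set per campaign, cut at about 35% in these data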;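 further: 0% = DMSO wells and 100% = thioflavine S control wells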
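Compound dosing – single dose, 10.9 µM nominal final, DMSO 0.8% final · System – NS3 helicase fragment of HCV · Buffer or medium – MOPS pH 6.5, MgCl2, DTT, Tween20, BSA · Signal – Cy5 beacon fluorescence read at start and 1 h · Also added – annealed dual-labelled DNA beacon duplex, ATP-started · Schedule – 1 h at 25 °C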
DAGLB inh: DAGLB lipase inhibitors, primary screen, biochemical, fluorescence, HTS; HEK293T DAGLB membrane lysate, EnzChek fluorogenic substrate; Diacylglycerol lipase-beta (Homo sapiens), Q8NCG7; inhibition, % at 5.17 µM; 0.059% of 340,000 active; in the data active means inhibition above about 34%;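 further: 0% = enzyme with vehicle and 100% = wells lacking enzyme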
Target sequence (Q8NCG7 whole entry, looked up): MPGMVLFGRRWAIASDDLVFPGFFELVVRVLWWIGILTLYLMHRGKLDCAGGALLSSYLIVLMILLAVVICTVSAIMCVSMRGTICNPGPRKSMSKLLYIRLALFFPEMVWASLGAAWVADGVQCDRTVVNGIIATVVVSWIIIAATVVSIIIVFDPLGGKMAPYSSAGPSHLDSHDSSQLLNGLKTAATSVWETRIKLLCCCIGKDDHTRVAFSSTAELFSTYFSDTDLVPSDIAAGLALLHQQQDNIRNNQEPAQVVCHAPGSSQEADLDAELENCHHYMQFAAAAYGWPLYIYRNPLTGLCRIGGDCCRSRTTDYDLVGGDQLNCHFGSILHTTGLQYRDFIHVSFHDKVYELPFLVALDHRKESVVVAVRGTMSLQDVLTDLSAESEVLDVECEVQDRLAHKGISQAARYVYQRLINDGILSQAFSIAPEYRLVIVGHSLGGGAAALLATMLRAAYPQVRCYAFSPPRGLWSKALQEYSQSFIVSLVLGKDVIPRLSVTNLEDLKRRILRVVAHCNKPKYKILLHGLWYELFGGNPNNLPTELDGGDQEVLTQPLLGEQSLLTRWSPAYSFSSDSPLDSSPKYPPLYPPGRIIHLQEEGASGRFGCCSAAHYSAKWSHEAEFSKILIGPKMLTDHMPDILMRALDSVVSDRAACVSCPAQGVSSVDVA
GRK2 aptamer HTS: compounds blocking aptamer binding on GRK2 – biochemical, human GRK2, bead flow cytometry, HTS, primary screen. inhibition of aptamer binding, % at 10 µM. FAM-aptamer displacement from GRK2. Beta-adrenergic receptor kinase 1 (Homo sapiens), P25098. 0.59% of 330,000 active;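 active means inhibition of aptamer binding above 40%, roughly 3 SD of noise, on plates passing a quality check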;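 further: median bead fluorescence of bound FAM aptamer so fluorescent compounds give negative values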
core dimer inh: inhibitors of HCV core protein dimerization, primary screen, biochemical, TR-FRET, high-throughput | inhibition, % at 5 µM | TR-FRET GST/Flag-core106 dimerization, 1536-well | AID 1899, 2009 | 0.33% of 300,000 active;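 active means inhibition above the mean of all tested compounds plus 3 SD, set per screening campaign, cut at about 45% in these data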
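Assay system – GST-tagged and Flag-tagged HCV core protein residues 1-106 · Quantity – core106 proteins, GST 13.5 nM and Flag 17 nM · Benchmarks – unlabelled core106 and no-GST-core106 wells · Read-out basis – percent inhibition of core106 dimerization signal · Detection – time-resolved FRET, ex 340 nm, em 617 and 671 nm · Schedule – 4 h at 22.5 °C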
GRK2 inh confirm: GRK2 aptamer-displacing inhibitors, retest, confirmation, biochemical, cherry pick 1, bead flow cytometry; shares compounds with GRK2 aptamer HTS; bead-bound GRK2, FAM-aptamer displacement; aptamer displacement, % at 10 µM; 4% of 2,000 active; AID 504451, 2011;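 active means aptamer displacement above 40%, near three times the noise of non-fluorescent compounds, on plates passing quality checks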;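 further: negative values mostly reflect intrinsic compound fluorescence rather than true enhancement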
Aptamer quench: fluorescent aptamer quenching in GRK2 counter-screen dose response; shares compounds with GRK2 aptamer HTS; fluorescence change (kMESF span), kMESF (test concentration not listed); 110 tested, under 10 active; AID 504521; Fluorescent RNA aptamer beads, flow cytometry; stronger effect = higher value;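 active means compounds whose bead fluorescence drops by more than 37 kMESF across the dose range, marking them as dye quenchers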
FAM quench CP1: quenches fluorescent RNA aptamer, GRK2 hit artifact; shares compounds with GRK2 aptamer HTS; Carboxyfluorescein RNA aptamer on beads, flow cytometry quenching; stronger effect = lower value; fluorescence response (% of DMSO), % at 10 µM; 2,000 tested, under 10 active;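 active means compounds that quench the bead-bound fluorescent RNA probe, cutting fluorescence to under half of the solvent control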;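 further: counterscreen run without GRK2 so only probe quenching by compound is measured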
GRK2 confirm 2: GRK2 aptamer-displacing inhibitors, hit retest, confirmation, biochemical, cherry pick 2, bead flow cytometry | shares compounds with GRK2 aptamer HTS | bead-bound GRK2, FAM-aptamer displacement | inhibition of aptamer binding, % at 10 µM | 360 tested, under 10 active | AID 504782, 2011;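 active means inhibition of aptamer binding above 40%, about triple the noise seen with nonglowing compounds, on plates passing quality control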;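 further: negative values mostly come from compounds that fluoresce themselves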
Aptamer quench3: fluorescence quenching of FAM-labeled RNA aptamer, dose response, artefact control for GRK2 aptamer inhibitor project, biochemical, flow cytometry, cherry pick 2. Streptavidin beads. AID 504819, 2011. 25 tested, under 10 active. change in fluorescence (kMESF span), kMESF (test concentration not listed). shares compounds with GRK2 aptamer HTS;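 active means compounds quenching the bead-bound labeled aptamer, with fluorescence dropping by more than 37 kMESF over the dose range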
FAM quench SP: quenches fluorescent RNA aptamer, GRK2 hit artifact; shares compounds with GRK2 aptamer HTS; carboxyfluorescein RNA aptamer beads, flow cytometry quenching; stronger effect = lower value; fluorescence response vs DMSO, % at 10 µM; 360 tested, under 10 active; AID 588494;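 active means response vs DMSO under 50%, meaning signal dropped by over half, treated as fluorescence quencher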;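 further: labelled aptamer on streptavidin beads without GRK2 as a quench counter-screen; 100% = bead fluorescence of DMSO wells and lower means quenching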
* = called active by the depositor; . = no result shown.

SMILES | GPR7 antag | DNA FID counter | HCV NS3 hel inh | DAGLB inh | GRK2 aptamer HTS | core dimer inh | others
CN(Cc1ccccc1)Cc1nc2c(c(=O)n(C)c(=O)n2C)n1CCc1ccccc1 | 6.0 | -11.6 | -6.6 | -6.2 | 40.0 | 11.2 | GRK2 inh confirm=-1.4;FAM quench CP1=98.4
Cc1ccc(S(=O)(=O)N2C[C@]3(O)C[C@@H]4C(=O)N(c5ccccc5)C(=O)[C@@H]4C[C@]3(OC(=O)NCc3ccccc3)C2)cc1 | . | . | . | 1.0 | . | .
CCc1ccccc1NC(=O)CCS(=O)(=O)c1ccc(OC)cc1 | -8.4 | -9.9 | 19.9 | -1.3 | 53.0* | -288.0 | GRK2 inh confirm=27.3;Aptamer quench=2.8;FAM quench CP1=98.8;Aptamer quench3=0.3
CC(C)COP(=O)(OCC(C)C)C(Nc1ccccc1)c1ccccc1 (centres undefined) | 6.8 | -45.4 | -5.1 | -5.8 | 0.0 | 0.5
COc1ccc(CCNC(=O)CSc2nc3[nH]ncc3c(=O)n2-c2ccccc2Br)cc1OC | -4.7 | -21.8 | 8.4 | -1.8 | 0.0 | 3.6
Cc1ccc(CNC(=O)C2CCCN(S(=O)(=O)c3cccc4nonc34)C2)cc1 (centres undefined) | 11.4 | -2.1 | -4.0 | -0.9 | 0.0 | -5.5
CCOC(=O)C1=C(C(F)(F)F)Nc2ncnn2C1c1cccc(OC)c1OC (centres undefined) | -7.7 | -8.3 | 2.5 | 1.2 | 81.0* | 2.0 | GRK2 confirm 2=-9.0;FAM quench SP=101.0
Cc1ccc(NC(=O)CSC2=C(C#N)C(c3ccco3)C3=C(CCCC3=O)N2)cc1 (centres undefined) | 6.3 | -7.7 | -0.3 | -8.2 | 57.0* | -3.0 | GRK2 inh confirm=0.3;FAM quench CP1=93.8
O=C(CCC1CCN(Cc2nccs2)CC1)Nc1ccccc1 | . | . | . | -4.4 | . | .
O=C(NCCc1c[nH]c2ccccc12)c1ccc(-n2cnnn2)cc1 | 2.6 | -0.9 | -1.6 | -2.1 | 0.0 | 5.5
CCC(C)NC(=O)CNC(=O)c1nn(-c2ccc(OC)cc2OC)c(=O)c2ccccc12 (centres undefined) | 21.2 | -18.3 | 12.5 | -0.9 | 0.0 | -5.7 | GRK2 inh confirm=-0.3;FAM quench CP1=102.0
CCOc1ccccc1NC(=O)CCC(=O)Nc1ccccc1OCC | -13.7 | -8.5 | -4.9 | -1.9 | 0.0 | -4.6
Cc1cc(C)n(-c2nc(NCCCO)c3c4c(sc3n2)CCCC4)n1 | 6.6 | -19.2 | -2.6 | 1.3 | 4.0 | -7.1 | GRK2 inh confirm=-3.0;FAM quench CP1=95.8
Cc1ccc(C23CC4CC(CC(C(=O)NC(C(=O)O)C(C)C)(C4)C2)C3)cc1 (centres undefined) | 2.9 | -31.9 | 20.3 | 1.1 | 4.0 | 1.2
Cc1ccc(S(=O)(=O)N(C)C[C@H]2OCCCC[C@H](C)Oc3ccc(NC(=O)Nc4cccc5ccccc45)cc3C(=O)N([C@@H](C)CO)C[C@H]2C)cc1 | . | . | . | -4.0 | . | .
Cc1ccc(S(=O)(=O)Nc2cc(C(=O)NCCN(C)C)ccc2N2CCCC2)cc1 | 2.2 | 30.0 | -19.9 | -3.4 | 0.0 | -8.7
CCOC(=O)N1CCC(NC(=O)CN2C(=O)C(CC)Oc3ccc(C)cc32)CC1 (centres undefined) | -10.5 | -31.9 | 0.4 | -1.1 | 0.0 | -6.9
CCOc1ccccc1NC(=O)CCS(=O)(=O)c1ccc(OC)cc1 | -3.6 | -12.2 | -9.3 | -0.7 | 0.0 | 6.4 | GRK2 confirm 2=-32.9;FAM quench SP=103.0
